# Most compounds without a hit are left out; they make up all but 2.7% or so of the library.
# RBBP9 inh: human RBBP9 inhibitors, primary screen, biochemical, fluorescence polarization, FP-Rh probe, HTS. recombinant RBBP9. inhibition, % at 7.94 µM. 220,000 compounds, 0.2% hits. AID 1515, 2009;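 active means inhibition above the campaign mean of all tested compounds plus 3 SD, cut at about 14% in these data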;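 further: plate controls were DMSO wells with RBBP9 for no effect and wells lacking RBBP9 protein for full effect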
# Target sequence (O75884 whole entry, looked up): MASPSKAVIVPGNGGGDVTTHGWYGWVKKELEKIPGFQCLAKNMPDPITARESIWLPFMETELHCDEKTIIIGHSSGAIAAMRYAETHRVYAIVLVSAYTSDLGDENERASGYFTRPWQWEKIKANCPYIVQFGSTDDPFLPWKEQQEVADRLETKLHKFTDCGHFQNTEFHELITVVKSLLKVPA
#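 system = RBBP9 protein | input = RBBP9 at 2.5 µM in dispensed solution, before mixing | measured by = fluorescence polarization (mP), excitation 525 nm, emission 598 nm | incubation = enzyme-compound preincubation 30 min, then probe labeling 45 min, 25 °C | buffer or medium = Tris-NaCl-Pluronic buffer, pH 8.0 | compound = single dose 7.94 µM | also added = FP-Rh probe, 375 nM dispensing solution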
# PRMT1 inh: PRMT1 methyltransferase inhibitors, primary screen, biochemical, fluorescence polarization; recombinant PRMT1, activity-based probe fluorescence polarization; inhibition, % at 2.79 µM; 370,000 compounds, 1.3% hits;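 active means inhibition above about 21% made by adding two undisclosed values, limit read from the data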
# SIAE inh: human SIAE inhibitors, primary screen, biochemical, fluorescence polarization, FP-Rh probe, 1536-well HTS | Sialate O-acetylesterase (Homo sapiens), Q9HAT2 | SIAE FP-Rh probe binding | inhibition, % at 9.66 µM | 370,000 compounds, 0.69% hits | AID 1053197, 2014;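 active means inhibition above a cutoff: mean of compounds within the control limits plus 3 SD of those, cut at about 17% in these data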;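 further: 0% = plate median of compound wells and 100% = probe without SIAE protein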
# PAD4 FP inh: human PAD4 inhibitors, primary screen, biochemical, fluorescence polarization, 1536-well format; Protein-arginine deiminase type-4 (Homo sapiens), Q9UM07; recombinant PAD4, RCA probe fluorescence polarization; inhibition, % at 6.36 µM; 330,000 compounds, 0.41% hits;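 active means percent inhibition above a cutoff equal to the mean of all tested compounds plus 3 SD, cut at about 15% in these data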;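 further: 0% = PAD4 with RCA probe and DMSO and 100% = probe without PAD4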
# GSTO1 inh: inhibitors of recombinant GSTO1, primary screen, counter-screen for RBBP9 inhibitor project, biochemical, fluorescence polarization. AID 1974, 2009. activity-based probe fluorescence polarization. 300,000 compounds, 1.1% hits. inhibition, % at 5.96 µM;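 active means inhibition above the campaign mean inhibition plus 3 SD, cut at about 35% in these data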;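 further: 0% = GSTO1-1 with DMSO and 100% = wells lacking GSTO1-1 enzyme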
# Target sequence (P78417 whole entry, looked up): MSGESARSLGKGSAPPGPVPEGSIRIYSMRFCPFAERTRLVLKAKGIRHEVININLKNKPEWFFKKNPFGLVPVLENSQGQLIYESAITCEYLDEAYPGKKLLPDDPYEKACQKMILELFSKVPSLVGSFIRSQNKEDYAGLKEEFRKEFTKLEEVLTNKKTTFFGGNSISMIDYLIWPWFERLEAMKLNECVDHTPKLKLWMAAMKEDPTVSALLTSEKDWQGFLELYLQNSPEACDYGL
# * = called active by the depositor; . = not tested or not shown.
SMILES,RBBP9 inh,PRMT1 inh,SIAE inh,PAD4 FP inh,GSTO1 inh
Nc1ccc(NC(=O)c2ccco2)c(Cl)c1,-5,-2,7,-9,-3
COc1ccc(O)c(/C=N/Nc2nc3ccccc3[nH]2)c1,4,2,12,-6,13
O=C1Nc2cc(Cl)cnc2N2CCCC12 (centres undefined),3,-2,-12,-2,4
COCC(=O)NCc1ccc2c(c1)cc(C)n2C,-7,6,-1,15*,1
CCC(=O)Nc1ccc2ccccc2c1,-7,-1,6,-4,4
O=C1NCCCC2c3cc(O)c4ccccc4c3OC12N1CCCCC1 (centres undefined),-4,15,9,34*,81*
CCCCOc1cccc(C2C(C(=O)c3ccc(C)o3)=C(O)C(=O)N2c2nnc(C)s2)c1 (centres undefined),.,23*,-7,.,.
NS(=O)(=O)c1ccc(N2CCCC2=O)c([N+](=O)[O-])c1,-5,-1,0,-1,4
CN1CCN(S(=O)(=O)c2ccc(SCCOc3ccccc3)nc2)CC1,-17,-1,-7,-1,2
CCCOC(=O)C1C2C=CC3(CN(c4ccc(Cl)c(F)c4)C(=O)C13)O2 (centres undefined),-7,5,49*,-3,3
COc1ccc(CCNC(=O)CSC(=O)c2ccccc2)cc1OC,-11,22*,4,7,5
O=C1c2ccccc2NC(c2cccs2)N1O (centres undefined),.,0,-2,.,.
Cc1ccc(-c2cc(C(=O)OCC(=O)N(C)c3c(N)n(Cc4ccccc4)c(=O)[nH]c3=O)c3ccccc3n2)o1,.,24*,2,-5,-3
Cc1cc(=O)oc2cc(OC(C)C(=O)NCc3ccccn3)ccc12 (centres undefined),.,3,-2,0,-4
CCc1nnc(NC(=O)CN2C(=O)/C(=C/c3cc(OC)c(OC)c(OC)c3)SC2=S)s1,-3,21*,-3,-11,3
Oc1c(Cl)cc(Cl)c2cccnc12,-3,1,23*,.,.
CC1(C)CC(=O)C(CSC(=O)c2ccccc2)C(=O)C1,.,24*,5,.,.
NC(=O)CC(NC(=O)c1cccc(Br)c1)c1ccc(NC2CCN(Cc3ccccc3)CC2)c([N+](=O)[O-])c1 (centres undefined),.,2,4,-3,-3
COc1ccc(OCC(=O)OCC(=O)NC2CCCCC2C)cc1 (centres undefined),.,-1,6,1,.
COc1ccc(S(=O)(=O)c2c(O)c3ccc(C(=O)Nc4ccccc4F)cc3[nH]c2=O)cc1,.,-2,1,3,-2
Cc1ccc(-c2csc(N/N=C/c3ccco3)n2)cc1,3,13,10,-1,0
O=C(NNc1nc2cc3c(cc2s1)OCO3)c1ccc(F)cc1,-7,23*,9,2,3
O=C(Nc1ccccc1C(=O)O)c1cc(S(=O)(=O)N2CCCCC2)c(Cl)cc1Cl,.,-2,6,3,36*
C[C@H]1COC2=C1C(=O)C(=O)c1c2ccc2c1CCCC2(C)C,5,.,.,-10,68*
COc1ccc(/C=C/C(=O)Nc2nc(N)n(-c3ccccc3)n2)cc1,6,4,3,-2,6
SMILES,RBBP9 inh,PRMT1 inh,SIAE inh,PAD4 FP inh,GSTO1 inh
O=C(NNC(=S)NC(=O)c1cccs1)c1cccnc1,-9,1,3,3,29
C1COCCNCCOCCOCCN1,-2,-4,-1,0,0
Cc1ccc(S(=O)(=O)Nc2ccc(O)c3ccccc23)c(C)c1,.,13,7,.,.
COc1cccc(CNc2ccccc2O)c1OCc1ccccc1F,1,5,10,-20,36*
O=C(CNc1ccc2ccccc2c1)N/N=C/c1ccncc1,.,22*,5,-4,1
COc1cccc(CN(C(=O)c2ccco2)C(C(=O)NC2CCCC2)c2cccnc2)c1 (centres undefined),-9,3,135*,-4,1
COc1ccc(Cl)cc1NC(=O)NCCN1CCNC1=O,-4,-5,7,0,9
NNC(=O)Cc1csc(-c2ccccc2)n1,-11,-1,-2,-2,3
Cc1ccc(C(=O)NC2(O)C(=O)c3ccccc3C2=O)cc1C,2,1,1,9,75*
O=C(COC(=O)c1ccc([N+](=O)[O-])cc1)Nc1ccccc1C(=O)NC1CC1,.,-1,-1,1,.
O=c1c2c3c(sc2nc(NCCO)n1CCc1ccccc1)CCCCC3,-2,3,2,6,-8
COCCOC(=O)C1=C(C)Nc2ncnn2C1c1ccc(F)cc1 (centres undefined),-5,-1,2,3,-1
C=C1C(=O)C23CCC4C(C)(C(=O)OC)CCCC4(C)C2CCC1(O)C3 (centres undefined),.,29*,-4,.,.
Cc1nn(CC(=O)NC2C(=O)N3C(C(=O)O)=C(CSc4nnnn4C)CSC23)cc1Br (centres undefined),-5,22*,-2,-8,2
NC(=S)N=Nc1c(O)[nH]c2ccc(F)cc12,-7,8,-4,-2,3
O=C1c2nc3cc(-c4ccco4)[nH]n3c(=O)c2CN1C1CCCCC1,7,23*,0,-3,4
O=C(CSc1nnc(NC(=O)c2ccccc2Cl)s1)NC1CC1,.,5,-4,-6,-9
Oc1ccc(O)c(Cc2nc3ccccc3s2)c1,-3,49*,4,-7,61*
CCOC(=O)C1Nc2ccccc2C2C(O)C(O)CC12 (centres undefined),.,27*,5,-5,20
O=C(NNc1nc2ccccc2s1)Nc1ccc(Cl)c(Cl)c1,2,23*,5,7,-15
CC1=C(C(=O)OCC(C)C)C2(O)C(=O)c3ccccc3C2(O)N1 (centres undefined),-7,1,3,-6,68*
COc1cc(C2C(C#N)=C(N)N(c3ccc(F)cc3)C3=C2S(=O)(=O)CC3)ccc1O (centres undefined),-2,25*,4,-20,-5
Cc1cc(C)c(C)c(OC(=O)c2sc(Cl)nc2C)c1,0,-1,1,0,36*
Cc1nc(CCNC(=O)CC2C(=O)NCCN2CC(C)C)nc2c1CCC2 (centres undefined),.,1,0,-5,7
CC1(C(=O)NCc2cccnc2)CCC(=O)N1CCc1ccccc1 (centres undefined),-4,1,4,-4,10
COc1cc(C2C3=C(CCCC3=O)Nc3[nH]n(-c4ccccc4)c(=O)c32)ccc1O (centres undefined),-3,1,2,-5,6
Cc1cc(C(=O)NCc2ccco2)on1,-10,24*,-5,1,-3
CCOC(=O)c1cc(NC(=O)/C=C\C(=O)O)ccc1Cl,-2,7,4,-1,-9

# Bioassay records from PubChem.
